# Reference: ChEMBL document CHEMBL5058577, “EUbOPEN Chemogenomics Library 2 (Multiplex)” (2022)
# System: U2OS
# Assay: Multiplex assay against U2OS
# Assay type: toxicity, cell-based
# Conditions: human
# Outline: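 On a CQ1 microscope at 37°C and 5% CO2, live cells were imaged after compound addition. They had been stained at seeding with Hoechst33342, BioTracker Green Microtubule Cytoskeleton Dye, MitoTracker Red and Annexin V Alexa Fluor 680. CellPathfinder machine-learning gating assigned cells to Hoechst high-intensity objects or normal cells, normal cells to healthy, pyknosed or fragmented nuclei, and pyknosed cells to mitotic or apoptotic. Tubulin, mitochondrial-mass and membrane-permeability phenotypes are per cents of healthy-nucleus cells.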
# [1] = 12 h, 1 µM, compound concentration 1 uM, replicate 1
# [2] = 12 h, 1 µM, compound concentration 1 uM, replicate 2
# [3] = 12 h, 10 µM, compound concentration 10 uM, replicate 1
# [4] = 12 h, 10 µM, compound concentration 10 uM, replicate 2
# [5] = 24 h, 1 µM, compound concentration 1 uM, replicate 1
# [6] = 24 h, 1 µM, compound concentration 1 uM, replicate 2
# [7] = 24 h, 10 µM, compound concentration 10 uM, replicate 1
# [8] = 24 h, 10 µM, compound concentration 10 uM, replicate 2
# [9] = 48 h, 1 µM, compound concentration 1 uM, replicate 1
# [10] = 48 h, 1 µM, compound concentration 1 uM, replicate 2
# [11] = 48 h, 10 µM, compound concentration 10 uM, replicate 1
# [12] = 48 h, 10 µM, compound concentration 10 uM, replicate 2
smiles,measurement,setting,value
Cl.Clc1ccc2nsnc2c1NC1=NCCN1 [TIZANIDINE HYDROCHLORIDE],Population Apoptotic (%),[1],82%
same,Population Fragmented Nuclei (%),[1],20%
same,Population Healthy Nuclei (%),[1],73%
same,Population Hoechst High Intensity Objects (%),[1],2%
same,Population Membrane Permeable-Phenotype (%),[1],6%
same,Population Mitochondria Different-Phenotype (%),[1],1%
same,Population Mitotic Cells (%),[1],17%
same,Population Normal (%),[1],97%
same,Population Pyknosed Nuclei (%),[1],5%
same,Population Tubulin-Different-Phenotype (%),[1],2%
same,Total Cell Count,[1],306
same,Population Apoptotic (%),[2],85%
same,Population Fragmented Nuclei (%),[2],10%
same,Population Healthy Nuclei (%),[2],78%
same,Population Hoechst High Intensity Objects (%),[2],1%
same,Population Membrane Permeable-Phenotype (%),[2],3%
same,Population Mitochondria Different-Phenotype (%),[2],2%
same,Population Mitotic Cells (%),[2],14%
same,Population Normal (%),[2],98%
same,Population Pyknosed Nuclei (%),[2],10%
same,Population Tubulin-Different-Phenotype (%),[2],3%
same,Total Cell Count,[2],140
same,Population Apoptotic (%),[3],77%
same,Population Fragmented Nuclei (%),[3],31%
same,Population Healthy Nuclei (%),[3],61%
same,Population Hoechst High Intensity Objects (%),[3],2%
same,Population Membrane Permeable-Phenotype (%),[3],7%
same,Population Mitochondria Different-Phenotype (%),[3],2%
same,Population Mitotic Cells (%),[3],22%
same,Population Normal (%),[3],97%
same,Population Pyknosed Nuclei (%),[3],6%
same,Population Tubulin-Different-Phenotype (%),[3],2%
same,Total Cell Count,[3],280
same,Population Apoptotic (%),[4],90%
same,Population Fragmented Nuclei (%),[4],22%
same,Population Healthy Nuclei (%),[4],66%
same,Population Membrane Permeable-Phenotype (%),[4],14%
same,Population Mitochondria Different-Phenotype (%),[4],7%
same,Population Mitotic Cells (%),[4],10%
same,Population Pyknosed Nuclei (%),[4],10%
same,Population Tubulin-Different-Phenotype (%),[4],15%
same,Total Cell Count,[4],98
same,Population Apoptotic (%),[5],90%
same,Population Fragmented Nuclei (%),[5],19%
same,Population Healthy Nuclei (%),[5],72%
same,Population Hoechst High Intensity Objects (%),[5],0%
same,Population Membrane Permeable-Phenotype (%),[5],4%
same,Population Mitochondria Different-Phenotype (%),[5],2%
same,Population Mitotic Cells (%),[5],9%
same,Population Normal (%),[5],99%
same,Population Pyknosed Nuclei (%),[5],8%
same,Population Tubulin-Different-Phenotype (%),[5],5%
same,Total Cell Count,[5],381
same,Population Apoptotic (%),[6],89%
same,Population Fragmented Nuclei (%),[6],15%
same,Population Healthy Nuclei (%),[6],73%
same,Population Hoechst High Intensity Objects (%),[6],4%
same,Population Membrane Permeable-Phenotype (%),[6],7%
same,Population Mitochondria Different-Phenotype (%),[6],4%
same,Population Mitotic Cells (%),[6],10%
same,Population Normal (%),[6],95%
same,Population Pyknosed Nuclei (%),[6],11%
same,Population Tubulin-Different-Phenotype (%),[6],6%
same,Total Cell Count,[6],172
same,Population Apoptotic (%),[7],65%
same,Population Fragmented Nuclei (%),[7],29%
same,Population Healthy Nuclei (%),[7],62%
same,Population Hoechst High Intensity Objects (%),[7],2%
same,Population Membrane Permeable-Phenotype (%),[7],4%
same,Population Mitochondria Different-Phenotype (%),[7],1%
same,Population Mitotic Cells (%),[7],34%
same,Population Normal (%),[7],97%
same,Population Pyknosed Nuclei (%),[7],8%
same,Population Tubulin-Different-Phenotype (%),[7],1%
same,Total Cell Count,[7],327
same,Population Apoptotic (%),[8],86%
same,Population Fragmented Nuclei (%),[8],25%
same,Population Healthy Nuclei (%),[8],61%
same,Population Membrane Permeable-Phenotype (%),[8],12%
same,Population Mitochondria Different-Phenotype (%),[8],7%
same,Population Mitotic Cells (%),[8],13%
same,Population Pyknosed Nuclei (%),[8],13%
same,Population Tubulin-Different-Phenotype (%),[8],11%
same,Total Cell Count,[8],118
same,Population Apoptotic (%),[9],86%
same,Population Fragmented Nuclei (%),[9],11%
same,Population Healthy Nuclei (%),[9],80%
same,Population Hoechst High Intensity Objects (%),[9],1%
same,Population Membrane Permeable-Phenotype (%),[9],2%
same,Population Mitochondria Different-Phenotype (%),[9],1%
same,Population Mitotic Cells (%),[9],13%
same,Population Normal (%),[9],98%
same,Population Pyknosed Nuclei (%),[9],7%
same,Population Tubulin-Different-Phenotype (%),[9],2%
same,Total Cell Count,[9],512
same,Population Apoptotic (%),[10],90%
same,Population Fragmented Nuclei (%),[10],17%
same,Population Healthy Nuclei (%),[10],74%
same,Population Hoechst High Intensity Objects (%),[10],3%
same,Population Membrane Permeable-Phenotype (%),[10],5%
same,Population Mitochondria Different-Phenotype (%),[10],2%
same,Population Mitotic Cells (%),[10],9%
same,Population Normal (%),[10],96%
same,Population Pyknosed Nuclei (%),[10],8%
same,Population Tubulin-Different-Phenotype (%),[10],3%
same,Total Cell Count,[10],260
same,Population Apoptotic (%),[11],93%
same,Population Fragmented Nuclei (%),[11],18%
same,Population Healthy Nuclei (%),[11],75%
same,Population Hoechst High Intensity Objects (%),[11],2%
same,Population Membrane Permeable-Phenotype (%),[11],5%
same,Population Mitochondria Different-Phenotype (%),[11],1%
same,Population Mitotic Cells (%),[11],6%
same,Population Normal (%),[11],97%
same,Population Pyknosed Nuclei (%),[11],6%
same,Population Tubulin-Different-Phenotype (%),[11],3%
same,Total Cell Count,[11],459
same,Population Apoptotic (%),[12],76%
same,Population Fragmented Nuclei (%),[12],22%
same,Population Healthy Nuclei (%),[12],65%
same,Population Hoechst High Intensity Objects (%),[12],4%
same,Population Membrane Permeable-Phenotype (%),[12],15%
same,Population Mitochondria Different-Phenotype (%),[12],5%
same,Population Mitotic Cells (%),[12],23%
same,Population Normal (%),[12],95%
same,Population Pyknosed Nuclei (%),[12],11%
same,Population Tubulin-Different-Phenotype (%),[12],7%
same,Total Cell Count,[12],149
